Assay outcomes: PubChem, several laboratories
XBP1 UPR activ: activators of adaptive arm of unfolded protein response (XBP1); 0.33% of 330,000 active; activation, % at 20 µM; CHO-XBP1 luciferase reporter, IRE1-XBP1 UPR activation, luminescence; percent of tunicamycin response, DMSO as zero;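 active means versus positive control, 20 µM dose yields 30% or more activation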
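Material: IRE1-XBP1 luciferase reporter CHO line / Quantity: one thousand reporter cells per well / Buffer or medium: F12 with 10% serum / Compound: 20 µM single concentration, DMSO 1% / Times: 6 h treatment, 37 °C / Detection: Steady-Glo luciferase glow luminescence, 10 min after reagent addition / Benchmarks: tunicamycin high, DMSO low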
CHOP inhibitor: CHOP inhibition in unfolded protein response. CHO-K1 CHOP-promoter luciferase, tunicamycin-induced, 15-18 h. inhibition, % at 10 µM. 3.8% of 220,000 active;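 active means compounds that reduced the stress-induced luciferase reporter signal by more than about 70% of percent inhibition, limit read from the data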
GAA850 FXN act: frataxin GAA850 promoter activation; activation, % at 6 µM; HEK293 lucGAA850 FXN promoter luciferase reporter, 24 h; percent of 10 µM SAHA response; 0.56% of 360,000 active;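 active means activation above the average of all compounds screened plus 3 SD, cutoff fixed separately per campaign, cut at about 7.5% in these data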
UPR CHOP act: activators of apoptotic arm of unfolded protein response (CHOP); CHO-CHOP luciferase reporter, UPR activation, luminescence; percent of tunicamycin response over DMSO baseline; activation, % at 10 µM; 0.34% of 330,000 active; AID 449763;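 active means at 10 µM dose, activation of 40% or more, normalized to positive control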
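System: CHO-CHOP luciferase reporter cell line | Buffer or medium: F12 medium containing 10% fetal bovine serum | Doses: One dose, 10 µM in 0.5% DMSO | Times: 6 h compound exposure at 37 °C after overnight seeding | Signal: Luciferase luminescence | Read-out: % activation vs tunicamycin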
Large screens that a line does not name were inactive. The sample as a whole holds a higher share of hits than the screen did.

CCCCNC(=O)C(=O)N/N=C/c1cccc(Br)c1	CHOP inhibitor 71
Oc1[nH]c2ccccc2c1C=Nc1ccc2c(c1)OCO2	none
Oc1ccc(/C=N/Nc2ccc(Cl)nn2)cc1O	none (no result: CHOP inhibitor)
O=C(c1cnc(N2CCN(c3ccccn3)CC2)c2ccccc12)N1CCN(c2cccc(Cl)c2)CC1	CHOP inhibitor 77
COC(=O)C1=C(C(=O)OC)SC2(S1)C(C(=O)OC)=C(C(=O)OC)SC1=C2c2cc(C)ccc2NC1(C)C	CHOP inhibitor 73
COc1ccc(CCn2c3c(c(=O)[nH]c2=O)C(NC(=O)c2cccs2)(C(F)(F)F)C(=O)N3)cc1OC (centres undefined)	none
CCc1ccc(-n2cc(-c3ccc([N+](=O)[O-])cc3)[nH]c2=S)cc1	none
COc1ccc(-c2cn3cccnc3n2)cc1NC(=O)c1ccc(Br)o1	CHOP inhibitor 86
Cc1ccc(-n2nc3cc(C)c(N)cc3n2)cc1	none
Cc1c(C(=O)NC2CCCc3ccccc32)oc2ccc(S(=O)(=O)N3CCCCC3)cc12 (centres undefined)	CHOP inhibitor 85
CC(/C=N/NC(=O)c1cc(C(C)(C)C)[nH]n1)=C\c1ccccc1	CHOP inhibitor 76.2
Cc1cc(=O)n2c(C(=O)Nc3ccc(C(=O)OC(C)C)cc3)c(C(=O)Nc3ccccc3)sc2n1	CHOP inhibitor 96.0
CCOc1ncccc1C(=O)OCc1cc(=O)oc2c(C)c(C)ccc12	CHOP inhibitor 75 (no result: XBP1 UPR activ, UPR CHOP act)
O=C(c1cc2c(s1)-c1ccccc1OC2)N1CCN(c2ccccc2)CC1	CHOP inhibitor 83
COc1ccc(-c2nnc(COc3ccc4ccccc4c3)o2)cc1OC	none
O=C1c2ccccc2C(=O)c2c1cccc2N1CCCC1	none (no result: XBP1 UPR activ, UPR CHOP act)
Cc1nc2ccccn2c1-c1csc(Nc2cccc(O)c2)n1	none (no result: XBP1 UPR activ, UPR CHOP act)
O=C(NC(=S)NCc1ccccc1)C1CCCCC1	CHOP inhibitor 88.9
CCOc1cc(NC(=O)C2CCCCC2)c(OCC)cc1NC(=O)c1ccco1	CHOP inhibitor 83.9
COc1cc(Nc2ccn3nc(-c4ccccc4Cl)cc3n2)cc(OC)c1OC	none (no result: XBP1 UPR activ, CHOP inhibitor, UPR CHOP act)
CCOC(=O)c1ccc(Oc2nc(N(C)C)nc(N(C)C)n2)cc1	CHOP inhibitor 71.3
O=C(/C=C\Nc1ccc2c(c1)OCO2)c1ccccn1	CHOP inhibitor 94.9
O=S(=O)(c1ccc(F)cc1)N(CCO)CC(O)Cn1c2ccccc2c2ccccc21 (centres undefined)	CHOP inhibitor 73
CC1=C(C(=O)N2CCOCC2)CC(CC(=O)NCCCCc2ccccc2)C(=O)N1Cc1ccc(C(C)(C)C)cc1 (centres undefined)	none (no result: XBP1 UPR activ, CHOP inhibitor, UPR CHOP act)
OCc1ccccc1-c1ccc2nncn2c1	none (no result: XBP1 UPR activ, CHOP inhibitor, UPR CHOP act)
COc1cccc(C(=O)N2N=C(c3cccc(OC)c3)CC2(O)C(F)(F)F)c1 (centres undefined)	none
c1ccc(C(c2c[nH]c3ccccc23)c2c[nH]c3ccccc23)nc1	none
CCCCN(C=O)c1c(CC)nc2c(OCC(=O)N3CCOCC3)cccn12	none (no result: XBP1 UPR activ, CHOP inhibitor, UPR CHOP act)
CCCCNC(=O)C1(C)CCCCN1Cc1ccccc1-c1ccccc1 (centres undefined)	none (no result: XBP1 UPR activ, CHOP inhibitor, UPR CHOP act)
CCNc1nc(Sc2ccc(C)cc2)cc(C(F)(F)F)n1	CHOP inhibitor 87
CNc1cncc(-c2cc(OC)c(OC)c(OC)c2)n1	none (no result: XBP1 UPR activ, CHOP inhibitor, UPR CHOP act)
CC(=O)c1sc(NC(=O)c2cc3c(C)nn(-c4ccccc4)c3s2)nc1C	CHOP inhibitor 81.0
CN=C1S/C(=C\c2ccc(O)c(Br)c2)C(=O)N1C	none (no result: CHOP inhibitor)
CNC(C)C(=O)NC(C(=O)NC(C)C(=O)NNc1ccccc1)C(C)C (centres undefined)	none (no result: XBP1 UPR activ, CHOP inhibitor, UPR CHOP act)
CCCNC(=O)C1(C)CCCN(Cc2c(F)cccc2F)C1 (centres undefined)	none (no result: XBP1 UPR activ, CHOP inhibitor, UPR CHOP act)
CC(C)Nc1ncnc2c1ncn2[C@H]1CN(Cc2cccnc2)C[C@@H](CO)O1	none (no result: XBP1 UPR activ, CHOP inhibitor, UPR CHOP act)
COc1ccc(OC)c(Nc2nc3nonc3nc2N2CCCC(C)C2)c1 (centres undefined)	CHOP inhibitor 77.3
CC(=O)N(c1ccccc1)C1CCCC1	none
CCOc1ccc(N2C(=O)CC(Sc3nc(C)cc(C)n3)C2=O)cc1 (centres undefined)	none
CCCC(=O)NCCc1c2n(c3ccc(OC)cc13)Cc1ccccc1-2	none (no result: XBP1 UPR activ, GAA850 FXN act, UPR CHOP act)
CSCCC(Nc1ncnc2ccc(Br)cc12)C(=O)O (centres undefined)	none
